# Article PMC3869895 (Investigational New Drugs, 2013)
# Entries after “also recorded” stand apart in the source; their conditions may differ.
# How the values were obtained:
# [1] = Pharmacokinetic analysis of total and unbound RO4929097 in serial plasma; assay type: in vivo, human
# [2] = system: xenograft models; details: intermittent and daily dosing in xenograft models; cited from earlier work
# [3] = system: circulating angiogenesis factors; details: in vitro; cited from earlier work
# [4] = cited from earlier work
# [5] = stated as given in discussion; no reference given; cited from earlier work
# [6] = system: advanced solid tumors; assay: Antitumor activity by RECIST 1.1; assay type: in vivo, human; details: with gemcitabine
# Procedure, shortened: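 Oral test compound once daily on days 1–3, 8–10, […] and 22–24 of 28-day cycles, fasting, with IV gemcitabine 1,000 mg/m2 on days 1, 8 and 15. Measurable disease required. Radiographic restaging every 2 cycles, scored by RECIST 1.1. Prolonged stable disease means stable disease for 4 or more months. Treatment continued until unacceptable toxicity, progression, withdrawal or study completion.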
# [7] = in vitro; rather than overt cell death; no reference given; cited from earlier work
# [8] = system: gamma secretase; details: cited from earlier work
# [9] = system: patients with advanced solid tumors; assay: Phase I 3+3 dose escalation: dose limiting toxicities and adverse events; assay type: in vivo, human
# [10] = dose level 3 (45 mg) + gemcitabine, CTCAE v4
compound,measurement,setting,value
CC(C)(C(=O)NCC(F)(F)C(F)(F)F)C(=O)N[C@@H]1C(=O)Nc2ccccc2-c2ccccc21 [RO4929097],autoinduction (Day 10: Day 1 total and free AUC 0-24),[1]; dose levels 45 and 90 mg,presence of autoinduction
same,day 10: day 1 areas under the curve,[1]; with increasing dose levels,below 1
same,antitumor activity,[2],demonstrates antitumor activity
same,expression of circulating angiogenesis factors,[3],reduce the expression
same,protein binding,[4],highly protein bound
same,half-life,[5],approximately 20 h
same,"stable disease > 4 months (prolonged stable disease), number of patients",[6]; 18 patients enrolled,3 patients
same,Best response (RECIST 1.1),"[6]; one patient with nasopharyngeal carcinoma, 45 mg dose level",partial response
same,cell phenotype,[7],more flattened phenotype
same,inhibition of gamma secretase,[8],potent inhibitor
same,DLT Event,[9]; dose level 2 (30 mg) + gemcitabine,Transaminitis
same,Grade of DLT event Transaminitis,"[9]; dose level 2 (30 mg) + gemcitabine, CTCAE v4",3
same,DLT Event,[9]; dose level 3 (45 mg) + gemcitabine,Transaminitis; also recorded: Maculopapular rash
same,Grade of DLT event Maculopapular rash,[9]; [10],3
same,Grade of DLT event Transaminitis,[9]; [10],3
same,DLT Event,[9]; dose level 4 (90 mg) + gemcitabine,Transaminitis
same,Grade of DLT event Transaminitis,"[9]; dose level 4 (90 mg) + gemcitabine, CTCAE v4",3
same,Grade of DLT event <75 % RO doses,"[9]; dose level 4 (90 mg) + gemcitabine, secondary to prolonged neutropenia",3
same,maximum tolerated dose,"[9]; in combination with gemcitabine, exceeded at this dose",< 90 mg
